Sampled rows, rich in hits. Any-hit rate of the full collection: about 3.8%.
MPTP block – blocks calcium-induced mitochondrial swelling | isolated mouse mitochondria, Ca2+ swelling absorbance, 30 min | inhibition, % at 10 µM | 360,000 compounds, 1.4% hits | AID 602449;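 active = inhibition of 50% or more, scaled per plate between neutral and stimulator controls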;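 note: 0% = DMSO wells given calcium and 100% = 1 mM EGTA wells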
T cell HTS – modulates CD8 T cell binding to vesicles. 2C CD8+ T cell-vesicle binding, flow cytometry; active compounds read low. response (vesicle binding), % at 7 µM. 330,000 compounds, 0.068% hits;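 active = response, share of CD8 T cells binding vesicles, and their 90th percentile fluorescence all below set limits, cut at about 80% in these data, passing the limit was not always enough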;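 note: values below 100% mean blocked vesicle binding to the CD8+ T cells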
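Benchmarks: naked versus QL9-loaded vesicles / Assay system: purified 2C TCR transgenic mouse naive CD8+ T cells / Technique: high-throughput flow cytometry with anti-B7-1 and anti-CD8 staining / Timing: Cell–vesicle co-incubation 1.5 h at 37 °C, staining 20 min on ice / Read-out: percent CD8+ FL2 mean versus row control / Probe or stimulus: QL9-loaded Drosophila micro-vesicles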
V-ATPase pHluor – regulators of yeast V-ATPase proton transport | 350,000 compounds, 0.37% hits | S. cerevisiae, pHLuorin cytosolic pH fluorescence | response, % at 10 µM; in the data active = response mostly above about 7.3%, no sharp cut-off; inactive = mostly below about 5.4%; note: actives read high
rCAG RNA binder – binds r(CAG) RNA repeats. AID 651821. inhibition, % at 3 µM. 370,000 compounds, 1.3% hits. r(CAG) RNA repeat, TO-PRO-1 dye displacement fluorescence;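 active = inhibition above the plate cutoff, the mean of all test compounds on that plate plus 3 SD, cut at about 35% in these data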;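 note: 0% = DMSO alone and 100% = 100 µM mitoxantrone as full dye displacement; higher means more dye released from RNA so lower well fluorescence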
B2AR ag – activates human beta-2 adrenergic receptor causing internalization | Am2.2-beta2AR cells, FAP receptor internalization, flow cytometry | response, % (no concentration beside the values) | 340,000 compounds, 0.43% hits;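 active = response above a set limit, near 3 SD of response in nonfluorescent compounds, cut at about 42% in these data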
Target sequence (P07550 whole entry, looked up): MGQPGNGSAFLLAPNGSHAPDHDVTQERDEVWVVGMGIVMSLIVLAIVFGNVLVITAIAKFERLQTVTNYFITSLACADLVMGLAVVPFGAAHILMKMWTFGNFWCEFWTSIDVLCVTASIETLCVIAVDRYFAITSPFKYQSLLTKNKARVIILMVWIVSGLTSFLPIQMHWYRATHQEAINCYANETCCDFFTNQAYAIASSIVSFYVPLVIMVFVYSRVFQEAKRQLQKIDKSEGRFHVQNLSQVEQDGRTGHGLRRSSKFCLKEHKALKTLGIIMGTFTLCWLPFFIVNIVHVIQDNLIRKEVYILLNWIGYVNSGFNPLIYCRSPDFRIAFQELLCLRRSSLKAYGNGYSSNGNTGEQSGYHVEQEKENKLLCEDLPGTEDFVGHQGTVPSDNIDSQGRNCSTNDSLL
Exocytosis inh – lytic granule exocytosis inhibition. TALL-104 LAMP-1 surface exposure, flow cytometry; cells stimulated with thapsigargin and PMA. inhibition, % at 10 µM. 360,000 compounds, 0.66% hits;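 active = inhibition above about 55%, limit read from the data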
rCAG binder conf – r(CAG) RNA repeat binding, confirmation; TO-PRO-1 dye displacement fluorescence; inhibition, % at 3 µM; shares compounds with rCAG RNA binder; 4,300 compounds, 70% hits;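 active = inhibition above a per-plate cutoff, the mean inhibition of sample wells plus 3 SD, cut at about 35% in these data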;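 note: loss of TO-PRO-1 fluorescence as compound displaces dye from 1x1 AA loop RNA; 0% = DMSO only wells and 100% = 100 µM mitoxantrone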
DNA CAG counter – disrupts DNA CAG TO-PRO-1 complex, flagging rCAG hits; d(CAG) DNA oligo TO-PRO-1 dye displacement, fluorescence; 4,300 compounds, 94% hits; shares compounds with rCAG RNA binder; inhibition, % at 3 µM;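 active = inhibition above its plate's cutoff, the mean test-well inhibition plus 3 SD, cut at about 4.8% in these data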;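 note: 0% = DNA dye mix with DMSO and 100% = 100 µM mitoxantrone; hits displace the dye from DNA and so lower well fluorescence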
dCAG dye DR – DNA CAG dye complex inhibition, dose response counter-screen; shares compounds with rCAG RNA binder; DNA CAG/GTC duplex TO-PRO-1 dye displacement fluorescence; IC50, µM; 250 compounds, 20% hits; AID 686960; in the data active = IC50 below about 10 µM
The depositor's hits bear a star; i = inactive; . = not tested or not shown.

SMILES	MPTP block	T cell HTS	V-ATPase pHluor	rCAG RNA binder	B2AR ag	Exocytosis inh	rCAG binder conf	DNA CAG counter	others
Cc1cc(OCC(=O)NNC(=S)NC(=O)c2ccc(Br)o2)ccc1Cl	6	183	1	45*	1	4	69*	22*	dCAG dye DR=i
CN(C)[C@H]1CCN(c2ccc3c(c2)O[C@@H]2CCN(C2)S3(=O)=O)C1	.	.	.	4	.	.	.	.
O=c1cc(-c2ccccc2)oc2cc(O)c(O)c(O)c12	.	813	0	38*	-13	7	34	14*
c1ccc(CCNc2ccccn2)nc1	0	.	-1	4	-3	0	.	.
CCOC(=O)C1=C(CSc2nc3c(cc2C#N)CN(C)CC3)OC(N)=C(C#N)C1c1ccncc1 (stereo not drawn)	1	249	-2	27	-1	-1	.	.
CCc1cccc(OCC(=O)Nc2ccc(S(=O)(=O)Nc3onc(C)c3C)cc2)c1	-1	422	-4	37*	4	-5	31	7.1*
COc1cc(C=Nn2c(-c3ccc(F)cc3)n[nH]c2=S)ccc1OCc1ccccc1	.	.	.	50*	.	.	53*	17*
O=C(O)CCC(=O)Nc1ccc(-c2nc3ccc(C(=O)c4ccccc4)cc3[nH]2)cc1	1	279	-2	45*	0	-3	35*	7.9*
Cc1ccc(S(=O)(=O)Nc2ccc3cn[nH]c3c2)cc1	-1	271	-1	47*	5	-1	3	1
CCn1c(C(C#N)/C(=N\S(=O)(=O)c2cccs2)c2ccccc2)nc2ccccc21 (stereo not drawn)	1	388	-2	37*	2	-7	32	7.8*
O=C(O)c1cccc(NC(=O)c2ccc(Cl)c(S(=O)(=O)N3CCCCCC3)c2)c1	0	471	2	35*	19	1	32	5.4*
COc1ccc(Cl)cc1NC(=O)[C@@]1(CC(=O)O)CC(/C=C/c2ccccc2)=NO1	0	98	-1	38*	3	-2	36*	8.2*
Cc1ccc(O)c(Cc2cc(C)cc(Cc3cc(C)ccc3O)c2O)c1	6	.	.	40*	.	0	39*	11*
CCSc1nnc(NC(=O)C(C)(C(F)(F)F)C(F)(F)F)s1	26	163	-2	1	7	-2	.	.
O=C(O)c1cccc(CN2C(=O)S/C(=C/c3ccccc3[N+](=O)[O-])C2=O)c1	0	384	-3	14	6	-6	.	.
COc1cccc(CNCc2cc(OC)cc(OC)c2)c1	0	192	4	-3	8	-1	.	.
CCC1CCCCN1S(=O)(=O)c1ccc(NC(=O)CSc2ncccc2C(=O)O)cc1 (stereo not drawn)	0	302	3	39*	11	8	34	11*
CCc1cccc(OCC(=O)Nc2ccc(C(=O)O)cc2NC(=O)COc2cccc(CC)c2)c1	-1	129	2	78*	5	3	72*	36*
O=C(Nc1ccc(C(F)(F)F)cc1)OC1CCC12CCC(c1ccccc1)CC2 (stereo not drawn)	.	.	.	2	.	.	.	.
O=S1(=O)c2c(cccc2N2CCSCC2)Oc2ccccc2CN1Cc1cn(Cc2ccccc2C(F)(F)F)nn1	.	.	.	9	.	.	.	.
COc1cc(/C=C2\SC(=O)N(c3cccc(Cl)c3)C2=O)cc([N+](=O)[O-])c1O	0	.	1	37*	7	1	85*	44*
CC(C)c1ccc(NC(=O)CSc2nc3ncccc3[nH]2)cc1	4	268	-1	3	-7	-1	.	.
CC(C)=CCc1cc(-c2oc3cc(O)cc(O)c3c(=O)c2O)ccc1O	4	333	1	44*	-8	5	52*	25*
O=C(CSc1nc2ccccc2o1)Nc1nc2ccccc2s1	10	344	0	5	-3	0	.	.
COc1cc(/C=C2/C(=N)N3N=C(CC(=O)N4CCOCC4)SC3=NC2=O)ccc1OCc1ccc(F)cc1	2	74	2	36*	6	-8	77*	35*
SMILES	MPTP block	T cell HTS	V-ATPase pHluor	rCAG RNA binder	B2AR ag	Exocytosis inh	rCAG binder conf	DNA CAG counter	others
O=c1[nH]nc(Cc2ccc([N+](=O)[O-])cc2)c2ccccc12	0	223	-1	0	6	-6	.	.
COc1nccnc1NS(=O)(=O)c1ccc(NC(=S)NC(=O)/C=C/c2ccc(F)cc2)cc1	22	194	-1	71*	5	1	59*	24*
CCOC(=O)N1C(=O)C[C@](Sc2ccc(OC)cc2)(C(=O)N2CCN(C(C)=O)CC2)[C@H]1c1ccc(OC)cc1	.	.	.	3	.	.	.	.
O=S1(=O)C=C(Sc2nc3ccccc3s2)c2ccccc21	.	158	.	.	.	.	.	.
Cc1ccccc1C(=O)N(C)[C@H]1C[C@H]2c3[nH]c4c(-c5ccccc5)cccc4c3CCN2C(=O)[C@H]1[C@H](C)O	.	.	.	7	.	.	.	.
Cc1cccc(NC(=O)COc2cccc3c2CCN(Cc2ccccc2)C3=O)c1C	1	181	-15	4	-71	-3	.	.
CCN(CC)C(=O)CC[C@@H]1CC[C@]2(CCCN(C(=O)c3cccnc3)C2)O1	.	.	.	-1	.	.	.	.
O=C(O)CCCc1ccc2ccc3cccc4ccc1c2c34	0	352	-2	47*	1	-9	27	7.5*
CCOC(=O)N1CCN(C(=O)C[C@H]2C[C@@]3(C(=O)OC)C(=C[C@H](C(C)C)O[C@@H]3C3CC3)N(Cc3ccc(Cl)cc3Cl)C2=O)CC1	.	.	.	4	.	.	.	.
CCCCCCCCN1CN2Cc3ccccc3C2CS1(=O)=O (stereo not drawn)	.	.	.	-1	.	.	.	.
CCC(C)(C)C1CCc2c(sc(NC(=O)c3ccccc3C(=O)O)c2C#N)C1 (stereo not drawn)	29	341	2	91*	0	4	84*	56*
COc1cc(NS(=O)(=O)c2ccc(NC(=S)Nc3ccccc3)cc2)nc(OC)n1	-1	116	0	3	10	0	.	.
CCc1ccc(Nc2nnc(SCC(=O)Nc3ccc(C(=O)O)cc3)s2)cc1	0	468	-4	36*	3	-1	22	5.0*
CC[C@@H](C)[C@H](NC(=O)Cc1c(C)c2cc3c(C)c(C)oc3c(C)c2oc1=O)C(=O)O	1	188	1	37*	2	-16	34	7.1*
CCOc1cc(C(c2c(C)[nH][nH]c2=O)c2c(C)[nH][nH]c2=O)ccc1OC(=O)c1cccc([N+](=O)[O-])c1	0	353	4	30	-4	-7	.	.
O=C(Nc1nc(-c2ccccn2)cs1)c1cc2ccccc2o1	-5	504	0	10	6	-1	.	.
Cc1ccc(-c2nc3ccc(Cl)cn3c2Cc2cccc(Cl)c2)cc1	1	.	.	59*	.	-4	42*	10*

Screening results as filed in PubChem BioAssay.
